# pIC50, pKi: −log10 of the molar value. Calls of active or inactive are those of the source. No cut-off for these calls is given here.
# What was measured:
# [1] = biological target: T1, Cholecystokinin receptor type A (Homo sapiens, UniProt P32238); assay: Displacement of [125I]BH-(Thr,-Nle)-CCK-9 from human CCK1 receptor expressed in COS-7 cells after 60 mins by gamma counting; assay type: cell-based
# T1 sequence (P32238 whole entry): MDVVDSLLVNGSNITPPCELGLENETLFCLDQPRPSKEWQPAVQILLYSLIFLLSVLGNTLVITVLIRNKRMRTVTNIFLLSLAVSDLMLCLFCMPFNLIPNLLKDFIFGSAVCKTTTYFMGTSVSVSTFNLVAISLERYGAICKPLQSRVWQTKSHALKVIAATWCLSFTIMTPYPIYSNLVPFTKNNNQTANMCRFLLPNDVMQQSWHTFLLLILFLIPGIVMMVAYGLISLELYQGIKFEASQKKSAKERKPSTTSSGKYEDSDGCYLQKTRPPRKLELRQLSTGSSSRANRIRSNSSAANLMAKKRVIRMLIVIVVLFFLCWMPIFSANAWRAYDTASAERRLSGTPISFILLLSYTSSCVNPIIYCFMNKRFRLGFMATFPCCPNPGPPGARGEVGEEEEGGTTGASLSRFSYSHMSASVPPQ
# [2] = Antagonist activity at CCK1 receptor in Hartley guinea pig gall bladder assessed as inhibition of CCK8-induced contraction; assay type: functional, tissue-based, Cavia porcellus
# Outline: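 Circular smooth-muscle strips (about 3 mm × 15 mm) in Krebs–Henseleit at 32 °C, gassed 95% O2/5% CO2, resting tension 0.5 g, isometric recording. After 60 min equilibration with washes every 15 min, antagonist or vehicle is given 5 min before a submaximal (70–80%) CCK-8 concentration. Response is % inhibition of contraction, and IC50 comes from the regression line.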
# [3] = biological target: T2, Cholecystokinin receptor type A (Rattus norvegicus, UniProt P30551); assay: Displacement of [125I]-BH-CCK8 from CCK1 receptor in Sprague-Dawley rat pancreatic acini after 120 hrs by gamma-counting; conditions: in the assay text read “after 30 mins” for “after 120 hrs”
# T2 sequence (P30551 whole entry): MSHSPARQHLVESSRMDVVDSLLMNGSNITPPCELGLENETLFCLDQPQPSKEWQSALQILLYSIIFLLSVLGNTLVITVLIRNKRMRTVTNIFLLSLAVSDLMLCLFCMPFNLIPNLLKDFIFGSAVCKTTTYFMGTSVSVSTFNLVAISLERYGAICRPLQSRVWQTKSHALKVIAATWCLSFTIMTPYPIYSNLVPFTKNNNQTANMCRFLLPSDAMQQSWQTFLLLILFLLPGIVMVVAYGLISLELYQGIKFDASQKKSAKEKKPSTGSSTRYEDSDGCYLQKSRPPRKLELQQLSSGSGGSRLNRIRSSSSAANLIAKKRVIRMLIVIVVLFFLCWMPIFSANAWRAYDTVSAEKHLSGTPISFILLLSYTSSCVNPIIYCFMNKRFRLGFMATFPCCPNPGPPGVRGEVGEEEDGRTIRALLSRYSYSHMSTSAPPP
# Outline: (§1)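 Rats fasted 18–24 h with free water. Acini isolated by enzymatic digestion are incubated with 25 pM [125I]BH-CCK-8 and competitors at 37 °C for 30 min in a shaking bath. Ice-cold Hepes-Ringer pH 7.4 is added, the tubes are centrifuged 5 min at 12500g, and pellet radioactivity is counted. IC50 comes from curve fitting, or ISB% is taken at the top concentration tested.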
# [4] = Displacement of [125I]-BH-CCK8 from CCK2 receptor in Hartley guinea pig cerebral cortex after 120 hrs by gamma-counting; assay type: tissue-based, Cavia porcellus; conditions: in the assay text read “after 120 mins” for “after 120 hrs”; for pIC50: read-out: IC50
# Outline: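 Cortical membranes (0.5 mg protein/ml) are incubated with 25 pM [125I]BH-CCK-8 for 120 min at 25 °C. The buffer is 10 mM Hepes, 118 mM NaCl, 4.7 mM KCl, 5 mM MgCl2, 1 mM EGTA, pH 6.5, with 0.2 mg/mL bacitracin. Samples are vacuum-filtered on GF/B and gamma-counted, with nonspecific binding defined with 1 μM CCK-8. IC50 comes from curve fitting, or ISB% is taken at the top concentration tested.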
# [5] = biological target: T3, Cholecystokinin receptor type A (Homo sapiens) (UniProt P32238); assay: Antagonist activity at human CCK1 receptor expressed in COS7 cells assessed as inhibition of (Thr,Nle)-CCK9-induced inositol phosphate production using myo-2-[3H]inositol after 60 mins by scintillation counting; assay type: functional, cell-based; conditions: COS-7
# T3 sequence (whole entry): T1 sequence (P32238 whole entry)
# Outline: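 COS-7 cells transiently transfected (DEAE-dextran) with receptor cDNA are labelled overnight with 2 μCi/ml myo-2-[3H]inositol. They are preincubated 30 min in DMEM with 20 mM LiCl at 37 °C, then incubated 60 min at 37 °C in PI buffer pH 7.45 with ligands at various concentrations. Inositol phosphates are separated on Dowex AG 1-X8 formate columns and counted by β scintillation.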
# [6] = biological target: T4, Gastrin/cholecystokinin type B receptor (Homo sapiens, UniProt P32239); assay: Displacement of [125I]BH-(Thr,-Nle)-CCK-9 from human CCK2 receptor expressed in COS-7 cells after 60 mins by gamma counting; assay type: cell-based
# T4 sequence (P32239 whole entry): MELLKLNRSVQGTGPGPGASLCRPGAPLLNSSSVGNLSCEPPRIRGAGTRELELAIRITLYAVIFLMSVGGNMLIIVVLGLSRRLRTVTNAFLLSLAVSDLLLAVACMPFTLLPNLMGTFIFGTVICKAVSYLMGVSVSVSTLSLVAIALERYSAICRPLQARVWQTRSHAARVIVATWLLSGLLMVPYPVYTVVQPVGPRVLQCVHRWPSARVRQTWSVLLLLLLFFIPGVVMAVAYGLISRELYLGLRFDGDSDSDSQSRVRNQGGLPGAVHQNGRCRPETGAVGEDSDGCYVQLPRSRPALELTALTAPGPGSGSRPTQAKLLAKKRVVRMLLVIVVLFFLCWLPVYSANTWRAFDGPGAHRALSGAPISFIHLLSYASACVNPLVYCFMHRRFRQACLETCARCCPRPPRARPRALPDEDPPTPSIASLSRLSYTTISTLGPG
# [7] = biological target: T1, Cholecystokinin receptor type A; assay: Displacement of [125I]-BH-JMV-179 from wild type human CCK1 receptor expressed in COS7 cells after 60 mins by gamma counting; assay type: cell-based, COS-7
# Outline: (§2)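 Transiently transfected COS-7 cells (DMEM, 5% FCS, 37 °C, 5% CO2) were given 2 μg/plate pRFE-Neo vector carrying wild-type or mutant receptor cDNA by modified DEAE-dextran, then replated after 24 h. About 24 h later, cells were washed (PBS pH 6.95, 0.1% BSA) and incubated 60 min at 37 °C with 71 pM 125I-BH-(Thr,Nle)CCK-9 ± competitors. After cold washes, cells were lysed in 0.1 N NaOH and gamma-counted.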
# Cavia porcellus [8] = assay: Inhibition of CCK8-induced gall bladder contraction in iv dosed Hartley guinea pig administered 2 mins before CCK8 challenge; assay type: functional; conditions: read-out: ID50 (the source's name)
# Outline: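 Male Hartley guinea pigs (400–450 g) are fasted 48 h and anaesthetised with urethane 1.5 g/kg ip. Jugular vein and trachea are cannulated. Test agents are given iv at different doses 2 min before CCK-8 10 ng/kg iv. The read-out is % reduction of contraction area, and […] comes from the regression of inhibition against log dose.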
# [9] = biological target: Cholecystokinin receptor type A (Homo sapiens, UniProt P32238, F107A); assay: Displacement of [3H]-SR-27897 from human CCK1 F107A mutant receptor expressed in COS7 cells after 60 mins […]; assay type: cell-based, COS-7
# Outline: (§3)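 Wild-type or mutant receptor cDNA in pRFE-Neo (2 μg/plate) was transiently transfected into COS-7 cells by modified DEAE-dextran, and cells were replated 24 h later. After about 24 h more, cells were incubated 60 min at 37 °C in DMEM with 0.1% BSA, 1.83 nM [3H]SR-27,897 and competitors. Cells were washed in cold PBS with 2% BSA, lysed in 0.1 N NaOH, and counted by scintillation. Values are mean ± SEM, at least three experiments in duplicate.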
# [10] = biological target: Cholecystokinin receptor type A (Homo sapiens, UniProt P32238, I352A); assay: Displacement of [3H]-SR-27897 from human CCK1 I352A mutant receptor expressed in COS7 cells after 60 mins […]; assay type: cell-based, COS-7; outline: as §3
# [11] = biological target: Cholecystokinin receptor type A (Homo sapiens, UniProt P32238, R197A); assay: Displacement of [3H]-SR-27897 from human CCK1 R197A mutant receptor expressed in COS7 cells after 60 mins […]; assay type: cell-based, COS-7; outline: as §3
# [12] = biological target: T1, Cholecystokinin receptor type A; assay: Displacement of [3H]-SR-27897 from wild type human CCK1 receptor expressed in COS7 cells after 60 mins […]; assay type: cell-based, COS-7; outline: as §3
# [13] = biological target: Cholecystokinin receptor type A (Homo sapiens, UniProt P32238, N333A); assay: Displacement of [125I]-BH-JMV-179 from human CCK1 receptor N333A mutant expressed in COS7 cells after 60 mins by gamma counting; assay type: cell-based, COS-7; outline: as §2
# [14] = biological target: Cholecystokinin receptor type A (Homo sapiens, UniProt P32238, R336A); assay: Displacement of [3H]-SR-27897 from human CCK1 R336A mutant receptor expressed in COS7 cells after 60 mins […]; assay type: cell-based, COS-7; outline: as §3
# [15] = biological target: Cholecystokinin receptor type A (Homo sapiens, UniProt P32238, M195A); assay: Displacement of [3H]-SR-27897 from human CCK1 M195A mutant receptor expressed in COS7 cells after 60 mins […]; assay type: cell-based, COS-7; outline: as §3
# [16] = biological target: Cholecystokinin receptor type A (Homo sapiens, UniProt P32238, W39A); assay: Displacement of [3H]-SR-27897 from human CCK1 W39A mutant receptor expressed in COS7 cells after 60 mins […]; assay type: cell-based, COS-7; outline: as §3
# [17] = biological target: Cholecystokinin receptor type A (Homo sapiens, UniProt P32238, F330A); assay: Displacement of [3H]-SR-27897 from human CCK1 F330A mutant receptor expressed in COS7 cells after 60 mins […]; assay type: cell-based, COS-7; outline: as §3
# Homo sapiens = organism: Homo sapiens; assay: Apparent selectivity index, ratio of Ki for human CCK2 receptor to Ki for human CCK1 receptor
# [18] = Apparent selectivity index, ratio of IC50 for CCK2 receptor in Hartley guinea pig cerebral cortex to IC50 for CCK1 receptor in Sprague-Dawley rat pancreatic acini; assay type: tissue-based
# [19] = biological target: T5, Cholecystokinin receptor type A (Rattus norvegicus) (UniProt P30551); assay: Displacement of [125I]-BH-CCK8 from CCK1 receptor in Sprague-Dawley rat pancreatic acini at 3 uM after 120 hrs by gamma-counting; conditions: in the assay text read “after 30 mins” for “after 120 hrs”; outline: as §1
# T5 sequence (whole entry): T2 sequence (P30551 whole entry)
# [20] = biological target: T5, Cholecystokinin receptor type A (Rattus norvegicus); assay: Displacement of [125I]-BH-CCK8 from CCK1 receptor in Sprague-Dawley rat pancreatic acini at 10 uM after 120 hrs by gamma-counting; conditions: in the assay text read “after 30 mins” for “after 120 hrs”; outline: as §1
# Cavia porcellus [21] = organism: Cavia porcellus; assay: Displacement of [125I]-BH-CCK8 from CCK2 receptor in Hartley guinea pig cerebral cortex at 30 uM […] by gamma-counting; assay type: tissue-based
# Chain of Cholecystokinin receptor type A (Homo sapiens, UniProt P32238, M195A) (P32238 whole entry M195A): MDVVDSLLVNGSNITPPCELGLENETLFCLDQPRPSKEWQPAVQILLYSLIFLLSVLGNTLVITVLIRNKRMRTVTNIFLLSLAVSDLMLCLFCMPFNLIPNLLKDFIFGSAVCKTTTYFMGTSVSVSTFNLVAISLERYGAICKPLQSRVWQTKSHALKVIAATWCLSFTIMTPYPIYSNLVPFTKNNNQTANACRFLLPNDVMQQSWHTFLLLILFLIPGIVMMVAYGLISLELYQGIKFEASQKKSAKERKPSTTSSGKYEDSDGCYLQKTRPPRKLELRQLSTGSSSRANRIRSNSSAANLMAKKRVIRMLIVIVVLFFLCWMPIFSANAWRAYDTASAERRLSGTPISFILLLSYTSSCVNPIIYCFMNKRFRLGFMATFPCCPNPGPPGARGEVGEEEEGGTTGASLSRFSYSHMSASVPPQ
# Chain of Cholecystokinin receptor type A (Homo sapiens, UniProt P32238, N333A) (P32238 whole entry N333A): as the sequence (P32238 whole entry M195A) above, with A195M, N333A counted along it
# Chain of Cholecystokinin receptor type A (Homo sapiens, UniProt P32238, I352A) (P32238 whole entry I352A): as the sequence (P32238 whole entry M195A) above, with A195M, I352A counted along it
# Chain of Cholecystokinin receptor type A (Homo sapiens, UniProt P32238, F107A) (P32238 whole entry F107A): as the sequence (P32238 whole entry M195A) above, with F107A, A195M counted along it
# Chain of Cholecystokinin receptor type A (Homo sapiens, UniProt P32238, R336A) (P32238 whole entry R336A): as the sequence (P32238 whole entry M195A) above, with A195M, R336A counted along it
# Chain of Cholecystokinin receptor type A (Homo sapiens, UniProt P32238, W39A) (P32238 whole entry W39A): as the sequence (P32238 whole entry M195A) above, with W39A, A195M counted along it
# Chain of Cholecystokinin receptor type A (Homo sapiens, UniProt P32238, F330A) (P32238 whole entry F330A): as the sequence (P32238 whole entry M195A) above, with A195M, F330A counted along it
# Chain of Cholecystokinin receptor type A (Homo sapiens, UniProt P32238, R197A) (P32238 whole entry R197A): as the sequence (P32238 whole entry M195A) above, with A195M, R197A counted along it
smiles,measurement,setting,value
O=C(Nc1ccccc1C(=O)N[C@@H](CCc1ccccc1)C(=O)O)c1cc2ccccc2[nH]1,pKi,[1],6.01
same,pIC50,[2],6.38
same,pIC50,[3],6.50
same,pIC50,[4],5.10
same,inhibition,[5],Active
same,pKi,[6],6.00
O=C(Nc1ccccc1C(=O)N[C@H](CCc1ccccc1)C(=O)O)c1cc2ccccc2[nH]1,pKi,[7],9.49
same,ED50,Cavia porcellus [8],0.35 µmol/kg
same,pKi,[1],8.64
same,pKi,[9],8.42
same,pIC50,[2],7.36
same,pIC50,[3],8.02
same,pKi,[10],7.41
same,pKi,[11],7.71
same,pKi,[12],8.24
same,pKi,[13],8.30
same,pIC50,[4],5.42
same,pKi,[14],6.28
same,pKi,[15],8.12
same,inhibition,[5],Active
same,pKi,[16],8.43
same,pKi,[6],6.00
same,pKi,[17],8.31
O=C(Nc1ccccc1C(=O)NC(C(=O)O)c1ccccc1)c1cc2ccccc2[nH]1 (racemic),pIC50,[3],6.50
O=C(Nc1ccccc1C(=O)NC(CCc1ccccc1)C(=O)O)c1cc2ccccc2[nH]1 (racemic),pKi,[1],8.41
same,pIC50,[2],7.31
same,pIC50,[3],7.80
same,pIC50,[4],5.29
same,inhibition,[5],Active
same,Ratio Ki,Homo sapiens,3900
same,pKi,[6],4.82
same,Ratio IC50,[18],324
O=C(Nc1ccccc1C(=O)NC(CCCc1ccccc1)C(=O)O)c1cc2ccccc2[nH]1 (racemic),pIC50,[3],6.97
same,pIC50,[4],6.22
same,Ratio IC50,[18],6
CCOC(=O)C(CCc1ccccc1)NC(=O)c1ccccc1NC(=O)c1cc2ccccc2[nH]1 (racemic),inhibition,[19],24%
same,IC50,[4],Not Active
CC(CCc1ccccc1)NC(=O)c1ccccc1NC(=O)c1cc2ccccc2[nH]1 (racemic),inhibition,[20],36%
same,IC50,[4],Not Active
O=C(Nc1ccccc1C(=O)NC(CCc1ccccc1)C(=O)NO)c1cc2ccccc2[nH]1 (racemic),pIC50,[3],6.38
same,inhibition,Cavia porcellus [21],37%
O=C(Nc1ccccc1NC(=O)C(CCc1ccccc1)C(=O)O)c1cc2ccccc2[nH]1 (racemic),pIC50,[3],6.14
same,pIC50,[4],5.21
same,Ratio IC50,[18],8
O=C(Nc1ccccc1C(=O)NC(Cc1ccccc1)C(=O)O)c1cc2ccccc2[nH]1 (racemic),pKi,[1],7.22
same,pIC50,[4],4.79
same,Ratio Ki,Homo sapiens,368
same,pKi,[6],4.66
same,Ratio IC50,[18],83
NC(=O)C(CCc1ccccc1)NC(=O)c1ccccc1NC(=O)c1cc2ccccc2[nH]1 (racemic),inhibition,[19],inactive
O=C(Nc1ccccc1C(=O)NC(CCCCc1ccccc1)C(=O)O)c1cc2ccccc2[nH]1 (racemic),inhibition,[20],39%

# Source: ChEMBL document CHEMBL1932953, “New anthranilic acid based antagonists with high affinity and selectivity for the human cholecystokinin receptor 1 (hCCK1-R)” (J Med Chem, 2011)
